According to ChEMBL document CHEMBL4689842, “EUbOPEN Chemogenomics Library wave 1” (2021):

Test system: Fibroblast
Assay: Multiplex assay against human fibroblast
Format: toxicity, cell-based
Outline: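 Four dyes were applied at seeding to live cells: Hoechst33342, BioTracker Green Microtubule Cytoskeleton Dye, MitoTracker Red and Annexin V Alexa Fluor 680. Imaging after compound addition used a CQ1 microscope at 37°C and 5% CO2. CellPathfinder machine-learning gating then sorted cells into Hoechst high-intensity objects or normal cells, normal cells into healthy, pyknosed or fragmented nuclei, and pyknosed cells into mitotic or apoptotic, with tubulin, mitochondrial-mass and membrane-permeability phenotypes given as per cents of healthy-nucleus cells.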

[1] = 12 h, 1 µM, compound concentration 1 uM, replicate 1
[2] = 12 h, 1 µM, compound concentration 1 uM, replicate 2
[3] = 12 h, 10 µM, compound concentration 10 uM, replicate 1
[4] = 12 h, 10 µM, compound concentration 10 uM, replicate 2
[5] = 24 h, 1 µM, compound concentration 1 uM, replicate 1
[6] = 24 h, 1 µM, compound concentration 1 uM, replicate 2
[7] = 24 h, 10 µM, compound concentration 10 uM, replicate 1
[8] = 24 h, 10 µM, compound concentration 10 uM, replicate 2
[9] = 48 h, 1 µM, compound concentration 1 uM, replicate 1
[10] = 48 h, 1 µM, compound concentration 1 uM, replicate 2
[11] = 48 h, 10 µM, compound concentration 10 uM, replicate 1
[12] = 48 h, 10 µM, compound concentration 10 uM, replicate 2

## C[C@]12CC[C@@H]3c4ccc(O)cc4CC[C@H]3[C@@H]1CC[C@@H]2O [ESTRADIOL]
[1]
  Population Apoptotic (%): 73%
  Population Fragmented Nuclei (%): 30%
  Population Healthy Nuclei (%): 50%
  Population Hoechst High Intensity Objects (%): 21%
  Population Membrane Permeable-Phenotype (%): 20%
  Population Mitochondria Different-Phenotype (%): 9%
  Population Mitotic Cells (%): 26%
  Population Normal (%): 78%
  Population Pyknosed Nuclei (%): 18%
  Population Tubulin-Different-Phenotype (%): 46%
[2]
  Population Apoptotic (%): 50%
  Population Fragmented Nuclei (%): 8%
  Population Healthy Nuclei (%): 86%
  Population Hoechst High Intensity Objects (%): 5%
  Population Membrane Permeable-Phenotype (%): 4%
  Population Mitochondria Different-Phenotype (%): 8%
  Population Mitotic Cells (%): 50%
  Population Normal (%): 94%
  Population Pyknosed Nuclei (%): 5%
  Population Tubulin-Different-Phenotype (%): 14%
[3]
  Population Apoptotic (%): 75%
  Population Fragmented Nuclei (%): 24%
  Population Healthy Nuclei (%): 57%
  Population Hoechst High Intensity Objects (%): 14%
  Population Membrane Permeable-Phenotype (%): 20%
  Population Mitochondria Different-Phenotype (%): 7%
  Population Mitotic Cells (%): 25%
  Population Normal (%): 85%
  Population Pyknosed Nuclei (%): 18%
  Population Tubulin-Different-Phenotype (%): 33%
[4]
  Population Apoptotic (%): 25%
  Population Fragmented Nuclei (%): 9%
  Population Healthy Nuclei (%): 77%
  Population Hoechst High Intensity Objects (%): 8%
  Population Membrane Permeable-Phenotype (%): 4%
  Population Mitochondria Different-Phenotype (%): 12%
  Population Mitotic Cells (%): 75%
  Population Normal (%): 91%
  Population Pyknosed Nuclei (%): 12%
  Population Tubulin-Different-Phenotype (%): 25%
[5]
  Population Apoptotic (%): 45%
  Population Fragmented Nuclei (%): 33%
  Population Healthy Nuclei (%): 50%
  Population Hoechst High Intensity Objects (%): 18%
  Population Membrane Permeable-Phenotype (%): 29%
  Population Mitochondria Different-Phenotype (%): 3%
  Population Mitotic Cells (%): 55%
  Population Normal (%): 82%
  Population Pyknosed Nuclei (%): 16%
  Population Tubulin-Different-Phenotype (%): 43%
[6]
  Population Apoptotic (%): 50%
  Population Fragmented Nuclei (%): 4%
  Population Healthy Nuclei (%): 89%
  Population Hoechst High Intensity Objects (%): 3%
  Population Membrane Permeable-Phenotype (%): 4%
  Population Mitochondria Different-Phenotype (%): 9%
  Population Mitotic Cells (%): 50%
  Population Normal (%): 96%
  Population Pyknosed Nuclei (%): 6%
  Population Tubulin-Different-Phenotype (%): 14%
[7]
  Population Apoptotic (%): 73%
  Population Fragmented Nuclei (%): 22%
  Population Healthy Nuclei (%): 60%
  Population Hoechst High Intensity Objects (%): 11%
  Population Membrane Permeable-Phenotype (%): 29%
  Population Mitochondria Different-Phenotype (%): 9%
  Population Mitotic Cells (%): 26%
  Population Normal (%): 88%
  Population Pyknosed Nuclei (%): 17%
  Population Tubulin-Different-Phenotype (%): 35%
[8]
  Population Apoptotic (%): 30%
  Population Fragmented Nuclei (%): 18%
  Population Healthy Nuclei (%): 68%
  Population Hoechst High Intensity Objects (%): 3%
  Population Membrane Permeable-Phenotype (%): 5%
  Population Mitochondria Different-Phenotype (%): 11%
  Population Mitotic Cells (%): 70%
  Population Normal (%): 96%
  Population Pyknosed Nuclei (%): 13%
  Population Tubulin-Different-Phenotype (%): 43%
[9]
  Population Apoptotic (%): 83%
  Population Fragmented Nuclei (%): 42%
  Population Healthy Nuclei (%): 51%
  Population Hoechst High Intensity Objects (%): 24%
  Population Membrane Permeable-Phenotype (%): 26%
  Population Mitochondria Different-Phenotype (%): 0%
  Population Mitotic Cells (%): 16%
  Population Normal (%): 75%
  Population Pyknosed Nuclei (%): 5%
  Population Tubulin-Different-Phenotype (%): 42%
[10]
  Population Apoptotic (%): 0%
  Population Fragmented Nuclei (%): 24%
  Population Healthy Nuclei (%): 74%
  Population Hoechst High Intensity Objects (%): 14%
  Population Membrane Permeable-Phenotype (%): 8%
  Population Mitotic Cells (%): 100%
  Population Normal (%): 85%
  Population Pyknosed Nuclei (%): 1%
  Population Tubulin-Different-Phenotype (%): 26%
[11]
  Population Apoptotic (%): 66%
  Population Fragmented Nuclei (%): 36%
  Population Healthy Nuclei (%): 58%
  Population Hoechst High Intensity Objects (%): 13%
  Population Membrane Permeable-Phenotype (%): 11%
  Population Mitochondria Different-Phenotype (%): 3%
  Population Mitotic Cells (%): 33%
  Population Normal (%): 86%
  Population Pyknosed Nuclei (%): 5%
  Population Tubulin-Different-Phenotype (%): 17%
[12]
  Population Apoptotic (%): 0%
  Population Fragmented Nuclei (%): 32%
  Population Healthy Nuclei (%): 65%
  Population Hoechst High Intensity Objects (%): 2%
  Population Membrane Permeable-Phenotype (%): 16%
  Population Mitochondria Different-Phenotype (%): 1%
  Population Mitotic Cells (%): 100%
  Population Normal (%): 97%
  Population Pyknosed Nuclei (%): 2%
  Population Tubulin-Different-Phenotype (%): 41%

## COc1ccc(-c2ccc3ncc4c(c3c2)n(-c2ccc(N3CCNCC3)c(C(F)(F)F)c2)c(=O)n4C)cn1.O=C(O)/C=C\C(=O)O [BGT-226]
[1]
  Population Apoptotic (%): 67%
  Population Fragmented Nuclei (%): 34%
  Population Healthy Nuclei (%): 14%
  Population Hoechst High Intensity Objects (%): 14%
  Population Membrane Permeable-Phenotype (%): 26%
  Population Mitochondria Different-Phenotype (%): 33%
  Population Mitotic Cells (%): 32%
  Population Normal (%): 85%
  Population Pyknosed Nuclei (%): 50%
  Population Tubulin-Different-Phenotype (%): 93%
  Total Cell Count: 122
[2]
  Population Apoptotic (%): 81%
  Population Fragmented Nuclei (%): 24%
  Population Healthy Nuclei (%): 45%
  Population Hoechst High Intensity Objects (%): 17%
  Population Membrane Permeable-Phenotype (%): 70%
  Population Mitochondria Different-Phenotype (%): 94%
  Population Mitotic Cells (%): 18%
  Population Normal (%): 82%
  Population Pyknosed Nuclei (%): 29%
  Population Tubulin-Different-Phenotype (%): 94%
  Total Cell Count: 45
[3]
  Population Apoptotic (%): 62%
  Population Fragmented Nuclei (%): 27%
  Population Healthy Nuclei (%): 2%
  Population Hoechst High Intensity Objects (%): 14%
  Population Membrane Permeable-Phenotype (%): 50%
  Population Mitochondria Different-Phenotype (%): 0%
  Population Mitotic Cells (%): 37%
  Population Normal (%): 85%
  Population Pyknosed Nuclei (%): 69%
  Population Tubulin-Different-Phenotype (%): 0%
  Total Cell Count: 89
[4]
  Population Apoptotic (%): 100%
  Population Fragmented Nuclei (%): 70%
  Population Healthy Nuclei (%): 9%
  Population Hoechst High Intensity Objects (%): 62%
  Population Membrane Permeable-Phenotype (%): 24%
  Population Mitochondria Different-Phenotype (%): 32%
  Population Mitotic Cells (%): 0%
  Population Normal (%): 37%
  Population Pyknosed Nuclei (%): 19%
  Population Tubulin-Different-Phenotype (%): 24%
  Total Cell Count: 675
[5]
  Population Apoptotic (%): 69%
  Population Fragmented Nuclei (%): 45%
  Population Healthy Nuclei (%): 12%
  Population Hoechst High Intensity Objects (%): 18%
  Population Membrane Permeable-Phenotype (%): 58%
  Population Mitochondria Different-Phenotype (%): 16%
  Population Mitotic Cells (%): 30%
  Population Normal (%): 81%
  Population Pyknosed Nuclei (%): 41%
  Population Tubulin-Different-Phenotype (%): 50%
  Total Cell Count: 115
[6]
  Population Apoptotic (%): 83%
  Population Fragmented Nuclei (%): 20%
  Population Healthy Nuclei (%): 40%
  Population Hoechst High Intensity Objects (%): 30%
  Population Membrane Permeable-Phenotype (%): 66%
  Population Mitochondria Different-Phenotype (%): 91%
  Population Mitotic Cells (%): 16%
  Population Normal (%): 69%
  Population Pyknosed Nuclei (%): 40%
  Population Tubulin-Different-Phenotype (%): 91%
  Total Cell Count: 43
[7]
  Population Apoptotic (%): 58%
  Population Fragmented Nuclei (%): 23%
  Population Healthy Nuclei (%): 32%
  Population Hoechst High Intensity Objects (%): 26%
  Population Membrane Permeable-Phenotype (%): 38%
  Population Mitochondria Different-Phenotype (%): 0%
  Population Mitotic Cells (%): 41%
  Population Normal (%): 73%
  Population Pyknosed Nuclei (%): 44%
  Population Tubulin-Different-Phenotype (%): 52%
  Total Cell Count: 89
[8]
  Population Apoptotic (%): 100%
  Population Fragmented Nuclei (%): 79%
  Population Healthy Nuclei (%): 10%
  Population Hoechst High Intensity Objects (%): 64%
  Population Membrane Permeable-Phenotype (%): 69%
  Population Mitochondria Different-Phenotype (%): 60%
  Population Mitotic Cells (%): 0%
  Population Normal (%): 35%
  Population Pyknosed Nuclei (%): 9%
  Population Tubulin-Different-Phenotype (%): 60%
  Total Cell Count: 614
[9]
  Population Apoptotic (%): 84%
  Population Fragmented Nuclei (%): 55%
  Population Healthy Nuclei (%): 25%
  Population Hoechst High Intensity Objects (%): 38%
  Population Membrane Permeable-Phenotype (%): 58%
  Population Mitochondria Different-Phenotype (%): 11%
  Population Mitotic Cells (%): 15%
  Population Normal (%): 61%
  Population Pyknosed Nuclei (%): 19%
  Population Tubulin-Different-Phenotype (%): 47%
  Total Cell Count: 111
[10]
  Population Apoptotic (%): 62%
  Population Fragmented Nuclei (%): 28%
  Population Healthy Nuclei (%): 59%
  Population Hoechst High Intensity Objects (%): 27%
  Population Membrane Permeable-Phenotype (%): 19%
  Population Mitochondria Different-Phenotype (%): 19%
  Population Mitotic Cells (%): 37%
  Population Normal (%): 72%
  Population Pyknosed Nuclei (%): 11%
  Population Tubulin-Different-Phenotype (%): 85%
  Total Cell Count: 188
[11]
  Population Apoptotic (%): 66%
  Population Fragmented Nuclei (%): 57%
  Population Healthy Nuclei (%): 37%
  Population Hoechst High Intensity Objects (%): 42%
  Population Membrane Permeable-Phenotype (%): 50%
  Population Mitochondria Different-Phenotype (%): 4%
  Population Mitotic Cells (%): 33%
  Population Normal (%): 57%
  Population Pyknosed Nuclei (%): 4%
  Population Tubulin-Different-Phenotype (%): 58%
  Total Cell Count: 111
[12]
  Population Apoptotic (%): 25%
  Population Fragmented Nuclei (%): 75%
  Population Healthy Nuclei (%): 17%
  Population Hoechst High Intensity Objects (%): 44%
  Population Membrane Permeable-Phenotype (%): 44%
  Population Mitochondria Different-Phenotype (%): 33%
  Population Mitotic Cells (%): 75%
  Population Normal (%): 55%
  Population Pyknosed Nuclei (%): 7%
  Population Tubulin-Different-Phenotype (%): 55%
  Total Cell Count: 94
